Experimental data as given in ChEMBL document CHEMBL1136224, “De novo synthesis of two new cytotoxic tiazofurin analogues with modified sugar moieties” (Bioorg Med Chem Lett, 2003).

What was measured:
Format in all cases: functional, cell-based
Settings in all cases: Homo sapiens
MCF7 = assay: Concentration required to inhibit MCF-7 cell growth
How it was run: (§1)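 MTT assay after 24 h incubation with compound, top tested concentration 1000 µM. IC50 = concentration giving 50% inhibition of cell growth relative to untreated control. Human lines: myelogenous leukaemia K562, promyelocytic leukaemia HL60, colon adenocarcinoma HT29, breast adenocarcinoma MCF7, normal foetal lung MRC-5.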

HT-29 = assay: Concentration required to inhibit HT-29 cell growth; how it was run: as §1
MRC5 = assay: Concentration required to inhibit MRC-5 cell growth; how it was run: as §1
K562 = assay: Concentration required to inhibit K562 cell growth; how it was run: as §1
HL-60 = assay: Concentration required to inhibit HL-60 cell growth; how it was run: as §1

Row | IC50 (MCF7) | IC50 (HT-29) | IC50 (K562) | IC50 (HL-60) | SMILES | IC50 (MRC5)
1 | > 1000 µM | 0.91 µM | 96.6 µM | 10.5 µM | NC(=O)c1csc([C@@H]2O[C@H](CO)[C@@H](F)[C@H]2O)n1 | > 1000 µM
2 | > 1000 µM | 1 µM | 0.095 µM | 1000 µM | CC(=O)N[C@H]1[C@@H](O)[C@H](c2nc(C(N)=O)cs2)O[C@@H]1CO | 89.7 µM
3 | 8.49 µM | 1.01 µM | 4.16 µM | 9.32 µM | NC(=O)c1csc([C@@H]2O[C@H](CO)[C@@H](O)[C@H]2O)n1 [TIAZOFURIN] | 0.85 µM
